Source: PubChem BioAssay (several laboratories)
The list is not random: actives were taken first. Their share in the collection is about 29%.
CYP2C9 activ: human CYP2C9 activators, primary screen, biochemical, luminescence | recombinant CYP2C9, luciferin-H conversion; hits give high values; factor 1 = untreated enzyme, 0 = blocked | activation factor at 5 µM | actives 1.4% (n = 96,000);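 active means activation factor of 2 or more for CYP2C9 at a 5 µM dose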
Target sequence (P11712 whole entry, looked up): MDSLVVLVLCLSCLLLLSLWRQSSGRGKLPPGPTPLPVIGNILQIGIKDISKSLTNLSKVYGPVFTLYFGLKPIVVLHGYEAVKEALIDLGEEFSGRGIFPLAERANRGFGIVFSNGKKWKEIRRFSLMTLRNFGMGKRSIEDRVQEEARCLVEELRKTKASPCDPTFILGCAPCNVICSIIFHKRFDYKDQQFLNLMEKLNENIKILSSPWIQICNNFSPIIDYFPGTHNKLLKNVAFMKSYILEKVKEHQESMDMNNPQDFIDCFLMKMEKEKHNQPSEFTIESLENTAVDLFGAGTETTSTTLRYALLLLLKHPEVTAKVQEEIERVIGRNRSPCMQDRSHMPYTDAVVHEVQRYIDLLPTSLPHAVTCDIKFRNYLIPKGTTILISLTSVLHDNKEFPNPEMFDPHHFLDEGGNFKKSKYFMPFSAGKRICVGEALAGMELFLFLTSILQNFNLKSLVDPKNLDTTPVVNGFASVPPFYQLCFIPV
Ecoli tolC: growth inhibitors of E. coli tolC mutant, primary screen, strain BW25113 ΔtolC::kan, 384-well; OD615; growth inhibition, % at 10 µM (by protocol); actives 2.2% (n = 65,000); AID 573, 2007;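 active means growth inhibition at or above a cutoff equal to the mean over every tested compound plus 3 SD, cut at about 60% in these data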;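 further: growth measured after 20 h incubation at 37 °C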
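Signal: optical density read at 615 nm; Assay system: E. coli ΔtolC::kan strain BW25113; Times: 20 h incubation with compound, 37 °C; Dosing: 10 µM final, single dose.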
CYP2C19 act: human CYP2C19 activators, primary screen, biochemical, luminescence; Cytochrome P450 2C19 (Homo sapiens), P33261; recombinant CYP2C19, luciferin-H EGE luminescence; hits give high values; 0 = fully inhibited enzyme, 1 = untreated enzyme; activation factor at 5 µM; 96,000 tested, under 10 active; AID 1025, 2008;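 active means activation factor of at least 2 at 5 µM in the primary screen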
Ecoli WT expand: growth inhibitors of wild-type E. coli, primary screen, strain BW25113, expanded library, OD600. OD600 absorbance. growth inhibition, % at 100 µM. actives 0.15% (n = 98,000);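 active means growth inhibition above about 50% at one test dose, limit read from the data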;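 further: growth measured after 20 h incubation at 37 °C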
CYP2C9 inhib: blockers of cytochrome P450 2C9 activity – biochemical, luminescence, ADME assay, primary screen. P11712. CYP2C9 Supersomes, luciferin-H conversion. inhibition, % at 5 µM. actives 20% (n = 96,000). AID 777, 2007;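 active means blocking of liver enzyme CYP2C9 beyond about 50% at 5 µM, limit read from the data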
CYP2C19 inhib: blockers of cytochrome P450 2C19 activity – biochemical, luminescence, ADME assay, primary screen; P33261; CYP2C19 Supersomes, luciferin-H EGE luminescence, 30 min; inhibition, % at 5 µM; actives 21% (n = 96,000); AID 778, 2007;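 active means CYP2C19 inhibition above a set limit at 5 µM in the primary screen, cut at about 50% in these data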
Hits are given with their value; n = inactive; x = no result given.

SMILES	CYP2C9 activ	Ecoli tolC	CYP2C19 act	Ecoli WT expand	CYP2C9 inhib	CYP2C19 inhib
COc1ccccc1Oc1coc2cc(O)ccc2c1=O	2	n	n	n	n	n
CCOC(=O)c1c(NC(=O)CSc2nnc(-c3ccc(C)cc3)o2)sc(C(C)=O)c1C	n	x	n	n	n	n
Cc1ccc(S(=O)(=O)N2CN(Cc3ccco3)c3nc4ccccc4nc32)cc1C	n	x	n	n	83.5	67.9
CCn1cc([N+](=O)[O-])c(C(=O)Nc2ccc(Br)cn2)n1	n	x	n	n	n	82
Cc1cc(C(=O)C(=O)N(C)C)c(C)n1-c1ccc([N+](=O)[O-])cc1	n	x	n	n	n	72
c1ccc(Cc2nc3ccccc3o2)cc1	n	x	n	n	n	n
CCOc1ccc(C2CC(=O)NC(SC)=C2C#N)cc1 (stereo unspecified)	n	n	n	n	56	n
Cc1cc(C(=O)CSc2nnc(Nc3ccccc3F)s2)c(C)n1CC1CCCO1 (stereo unspecified)	n	n	n	n	56	53
O=[N+]([O-])c1ccc(C(=Nc2cccc3ccccc23)N2CCOCC2)cc1	n	x	n	n	n	n
Cn1ccnc1SCC(=O)N(C1CCCCC1)C1CCCCC1	n	n	n	n	n	n
Nc1nonc1C(=Nc1ccccc1)NO	n	n	n	n	n	n
COc1cc(-c2nnc3sc(-c4cccs4)nn23)cc(OC)c1OC	n	n	n	n	80	70
CCOc1ccc(N(CC(=O)Nc2ccc(OC)cc2)S(=O)(=O)c2c(C)noc2C)cc1	n	n	n	n	n	n
CC1OC2(OC1C)C(=O)Nc1ccccc12 (stereo unspecified)	n	x	n	n	n	n
Cc1cccc(-n2c(-c3csc(C)c3)n[nH]c2=S)c1	n	x	n	n	n	n
O=C(NC(=S)N1CCCc2ccccc21)c1ccccc1	n	x	n	n	n	51
Cc1csc(SCC(=O)Nc2ccccn2)n1	n	n	n	n	n	n
O=C1C(c2ccncc2)N(CCC2=CCCCC2)C(=O)CN1C1CCCCC1 (stereo unspecified)	n	n	n	n	54	53
O=CNc1ccc(S(=O)(=O)NCc2ccccc2)cc1	n	x	n	n	n	90
COc1ccccc1N=c1oc2cc(O)ccc2cc1C(N)=O	n	n	n	n	71	n
O=C(Cc1ccsc1-c1ccccc1)NO	n	n	n	n	n	n
Cc1cc2c(C)c(C)c(=O)[nH]c2cc1N	n	x	n	n	n	n
O=C(CSc1nc(-c2ccc(F)cc2)cs1)N1CCOCC1	2.1	n	n	n	n	69
O=C(COc1ccccc1)Nc1cccc(-c2nc3cc4ccccc4cc3[nH]2)c1	n	x	n	n	80	n
Cn1c(=O)c2c(nc(CN3CCC(C(N)=O)CC3)n2CCc2ccccc2)n(C)c1=O	n	n	n	n	n	n
SMILES	CYP2C9 activ	Ecoli tolC	CYP2C19 act	Ecoli WT expand	CYP2C9 inhib	CYP2C19 inhib
Cc1cccc(OCc2nnc(SCC(=O)Nc3ccc(C)c(Cl)c3)o2)c1	n	n	n	n	n	n
CSc1ccccc1NC(=O)c1ccncc1	n	n	n	n	n	66
CCOC(=O)C1CCN(Cc2cccc(OC)c2)CC1	n	x	n	n	n	77
COc1ccc2[nH]c(=O)c(CN(Cc3nnnn3Cc3ccccc3)CC3CCCO3)cc2c1 (stereo unspecified)	n	n	n	n	n	n
Cn1c(CN2CCN(CC#N)CC2)c(C#N)c2ccccc21	2.9	x	n	n	n	n
CC(C(=O)NC(=O)NC1CCCCC1)N1CCN(c2ccccn2)CC1 (stereo unspecified)	n	n	n	n	57	n
CCn1nc(C)c(NS(=O)(=O)c2ccccc2)c1C	n	x	n	n	n	85.0
CCCCNC(=O)CCn1c(=O)c2ccccc2n(CC(=O)Nc2ccccc2OCC)c1=O	n	n	n	n	75.4	n
CC1(C)CC(=O)C2=C(C1)Oc1ncn(Cc3ccco3)c(=N)c1C2c1ccccc1 (stereo unspecified)	n	n	n	n	n	n
O=C(Nc1ccn(Cc2c(F)c(F)cc(F)c2F)n1)c1cccc(Cn2cc([N+](=O)[O-])cn2)c1	n	x	n	n	82	73
Cn1nnc2cc(C(=O)N3CCC(c4ccccc4)C3)ccc21 (stereo unspecified)	n	n	n	n	n	79.7
CC(C)c1ccc(N2CCN(C(=O)c3ccccc3NC(=O)/C=C\C(=O)O)CC2)cc1	n	x	n	n	n	n
COc1ccc(NC(=S)NCCC(c2ccccc2)c2ccccc2)c(OC)c1	n	x	n	n	86.1	99.1
c1ccc(Oc2cc(-c3ccccc3)ncn2)cc1	n	x	n	n	n	66
CCOc1ccccc1NC(=O)CSc1nnc(-c2cnccn2)n1CC	n	n	n	n	n	88
Cc1cccc(NC(=O)C2CC(=O)N(c3ccccc3)C2)c1C (stereo unspecified)	n	x	n	n	n	n
OCCCc1nc2ccccc2n1CCOc1ccccc1	n	n	n	n	n	84
CC(=O)Nc1cccc(-c2nc3ccc(NC(C)=O)cc3[nH]2)c1	n	n	n	n	n	n
O=C(c1ccccc1)N1CCN(c2ccc(NCc3ccc4c(c3)OCO4)cc2)CC1	n	n	n	n	67.6	n
COc1ccc(/C=N/NC(N)=S)cc1OC(=O)c1cccc2ccccc12	n	x	n	n	58.0	n
Cc1cc(C)c(OCCCCNCc2ccccc2)c(Cl)c1	n	x	n	n	n	n
O=C(CCc1nc2ccccc2c(=O)[nH]1)N1CCN(C/C=C/c2ccccc2)CC1	n	n	n	n	52	n
CCN(CC)CCNC(=O)c1ccc(CS(=O)(=O)c2ccc(Br)cc2)o1	x	n	x	n	x	x
O=C1CC(NC23CC4CC(CC(C4)C2)C3)C(=O)N1c1ccc2c(c1)OCO2 (stereo unspecified)	n	n	n	n	n	n
CC(C)C1Nc2ccc(S(N)(=O)=O)cc2C2C=CCC21 (stereo unspecified)	n	n	n	n	n	69
CN1CCN(CC(=O)N2c3ccccc3C(C)(c3ccccc3)CC2(C)C)CC1 (stereo unspecified)	n	n	n	n	n	n
c1ccc(-c2nc(CSc3n[nH]c(-c4cccs4)n3)cs2)cc1	n	x	n	n	n	60
Cc1oc(-c2nc3ccccc3n2C)cc1C(=O)c1ccccc1	x	n	x	n	x	x
COc1ccc(-n2ncc3c(N(C)C4CCCCC4)ncnc32)cc1	x	76	x	x	x	x
